From ChEMBL document CHEMBL1123358, “Design and synthesis of sodium (beta R*, gamma S*)-4-[[3-(4-acetyl-3-hydroxy-2-propylphenoxy)propyl] thio]-gamma-hydroxy-beta-methylbenzenebutanoate: a novel, selective, and orally active receptor antagonist of leukotriene D4” (J Med Chem, 1986) come the findings set out here.

The test system of assay [1] is Cavia porcellus. As to the kind of experiment: In vivo activity against bronchoconstrictions induced by LTD4 (0.2 ug/kg, iv) in anesthetized guinea pig following id administration of compound. In kind it is functional. A digest of the protocol: (§1)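 Anesthetized, artificially ventilated guinea pigs received a single intraduodenal dose, then iv LTD₄ (0.2 μg/kg) bronchoconstriction challenge. Effective dose is the minimum dose giving more than 50% inhibition of bronchoconstriction within 50 min after dosing, with the number of experiments in parentheses.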

The species entered for assay [2] is Cavia porcellus. As to the kind of experiment: In vitro inhibition of responses induced by LTD4 in Isolated terminal guinea pig ileum segments at 0.1 ug/mL. In kind it is functional. A digest of the protocol:
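Terminal ileum segments (2.5 cm) in aerated Krebs-bicarbonate with atropine (10⁻⁶ M) and timolol maleate (0.5 μg/mL), held under 1 g passive force. After equilibration, submaximal control contractions to LTD₄ (0.3 ng/mL) were recorded. Test substance was given for 30 s, then the control LTD₄ concentration was re-added and tension was measured. Percent inhibition is at 0.1 μg/mL, mean ± SEM of three determinations.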

The test system of assay [3] is Cavia porcellus. As to the kind of experiment: In vivo activity against bronchoconstrictions induced by LTD4 (0.2 ug/kg, iv) in anesthetized guinea pig following iv administration of compound. In kind it is functional. A digest of the protocol: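 Artificially ventilated, anesthetized guinea pigs were challenged with LTD₄ 0.2 μg/kg iv. Drug was given iv in cumulative doses, 5 min before each successive LTD₄ challenge. ED₅₀ is from one to two determinations, or mean ± SEM where repeated, with n in parentheses.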

Assay [4] concerns the target T1, Cysteinyl leukotriene receptor 1 (Cavia porcellus, UniProt Q2NNR5).
T1 sequence (Q2NNR5 whole entry): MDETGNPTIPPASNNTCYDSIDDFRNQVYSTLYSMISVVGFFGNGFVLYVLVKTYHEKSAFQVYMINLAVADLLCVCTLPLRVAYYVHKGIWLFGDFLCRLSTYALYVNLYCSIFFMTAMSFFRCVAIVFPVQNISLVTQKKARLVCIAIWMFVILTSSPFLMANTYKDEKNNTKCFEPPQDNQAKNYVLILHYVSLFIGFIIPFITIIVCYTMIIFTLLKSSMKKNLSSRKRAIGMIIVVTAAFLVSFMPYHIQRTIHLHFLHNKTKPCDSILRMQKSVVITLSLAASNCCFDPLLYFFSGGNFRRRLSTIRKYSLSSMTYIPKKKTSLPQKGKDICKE
The experiment in a line: Compound was tested for inhibition of radioligand [3H]LTC4 binding to Cysteinyl leukotriene D4 receptor in guinea pig lung membranes. Format: cell membranes, Membrane.

Assay [5] concerns the target T1, Cysteinyl leukotriene receptor 1. The experiment in a line: Compound was tested for inhibition of radioligand [3H]LTD4 binding to Cysteinyl leukotriene D4 receptor in guinea pig lung membranes. Format: cell membranes, Membrane.
Assay [6] relates to Cavia porcellus. As to the kind of experiment: In vivo activity against bronchoconstrictions induced by LTD4 (0.2 ug/kg, iv) in anesthetized guinea pig administered intraduodenally at 5 mg/kg concentration of compound. As to conditions: route intraduodenal. In kind it is functional. The method, boiled down:
as §1

The inhibition is the percentage by which the read-out fell short of the control. A low value points to a response near the control. For orientation: ED50 means the dose at which the effect has come halfway, by size or by number of responders. The low end stands for an effect at a small dose, the high end for a need for a large dose. As usually defined, the Ki is the equilibrium dissociation constant of an inhibitor or competing ligand from its target. A high value points to a looser hold on the target. Usually inhibition in vivo stands for the relative decrease from the control value, in per cent. A higher inhibition in vivo goes with strong suppression.

In the case of `CCCc1c(OCCCOc2ccc(C(=O)CCC(=O)O)cc2)ccc(C(C)=O)c1O`, in the assay with Cavia porcellus [1], the ED was found to be 5 mg/kg. The same molecule displayed an inhibition at 0.1 µg/mL in the assay filed under Cavia porcellus [2] of 49%. This molecule also registered an ED50 with Cavia porcellus [3] of 1.1 mg/kg.

Consider `CCCc1c(OCCCSc2ccc(CC(=O)O)cc2)ccc(C(C)=O)c1O`, for which the ED in the assay on Cavia porcellus [1] was 10 mg/kg. Further, testing at 0.1 µg/mL in the assay filed under Cavia porcellus [2] gave an inhibition of 65%. In addition, in the assay with Cavia porcellus [3], the ED50 is 1.3 mg/kg.

On to `CCCc1c(OCCCSc2ccc(C(O)C(C)CC(=O)[O-])cc2)ccc(C(C)=O)c1O.[Na+]` (centres undefined), for which, in the assay with Cavia porcellus [1], the ED is above 10 mg/kg. The same molecule gave an inhibition at 0.1 µg/mL in the assay listed under Cavia porcellus [2] of 62%. Further, the median effective dose (ED50) in the assay with Cavia porcellus [3] came to 1.5 mg/kg.

On to `CCCc1c(OCCCOc2ccc(C(=O)CCC(=O)O)cc2C)ccc(C(C)=O)c1O`, for which, in the assay with Cavia porcellus [1], the ED was above 10 mg/kg. In addition, the inhibition at 0.1 µg/mL in the assay filed under Cavia porcellus [2] came to 53%.

Regarding `CCCc1c(OCCCOc2ccc(C(=O)CCC(=O)O)cc2F)ccc(C(C)=O)c1O`, the ED in the assay with Cavia porcellus [1] worked out at 10 mg/kg. This molecule yielded an inhibition at 0.1 µg/mL in the assay listed under Cavia porcellus [2] of 81%. In the assay with Cavia porcellus [3], this molecule had a median effective dose (ED50) of 1 mg/kg.

In the assay with Cavia porcellus [1], `CCCc1c(OCCCSc2ccc(C(=O)CCc3nnn[nH]3)cc2)ccc(C(C)=O)c1O` returned an ED above 10 mg/kg. This molecule also showed an inhibition at 0.1 µg/mL in the assay listed under Cavia porcellus [2] of 63%. In the assay on Cavia porcellus [3], this molecule registered an ED50 of 0.6 mg/kg.

As for `CCCc1cc(C(=O)CCC(=O)O)ccc1SCCCOc1ccc(C(C)=O)c(O)c1CCC`, the ED in the assay on Cavia porcellus [1] was determined as 10 mg/kg. The molecule also displayed an inhibition at 0.1 µg/mL in the assay listed under Cavia porcellus [2] of 37%. In the assay on Cavia porcellus [3], this molecule came in with a 50% effective dose (ED50) of 0.2 mg/kg.

Take `CCCc1c(OCCCSc2ccc(C(O)CCC(=O)O)cc2)ccc(C(C)=O)c1O` (centres undefined): the ED with Cavia porcellus [1] was found to be 10 mg/kg. The molecule also yielded an inhibition at 0.1 µg/mL in the assay filed under Cavia porcellus [2] of 65%. This molecule also yielded a 50% effective dose (ED50) in the assay on Cavia porcellus [3] of 0.5 mg/kg.

As to `CCCc1c(OCCCSc2ccc(C(=O)CCC(=O)O)cc2F)ccc(C(C)=O)c1O`, the ED with Cavia porcellus [1] stood at 10 mg/kg. The molecule further returned an inhibition at 0.1 µg/mL in the assay filed under Cavia porcellus [2] of 82%. The median effective dose (ED50) with Cavia porcellus [3] amounted to 1.1 mg/kg.

Consider `CCCc1c(OCCCSc2ccc(C(O)C(C)(C)CC(=O)[O-])cc2)ccc(C(C)=O)c1O.[Na+]` (centres undefined), for which the ED in the assay with Cavia porcellus [1] came out at 5 mg/kg. The inhibition at 0.1 µg/mL in the assay listed under Cavia porcellus [2] was 45%. The molecule further gave an ED50 in the assay on Cavia porcellus [3] of 0.5 mg/kg.

Regarding `CCCc1c(OCCCSc2ccc(C(O)[C@@H](C)CC(=O)[O-])cc2)ccc(C(C)=O)c1O.[Na+]` (some centres undefined), the ED in the assay on Cavia porcellus [1] was 5 mg/kg. Besides, the Ki amounted to 8.6 µM in assay [4] and 0.4 µM in assay [5]. This molecule also displayed an inhibition in vivo at 5 mg/kg in the assay on Cavia porcellus [6] above 50%. 0.1 µg/mL produced 73% inhibition in the assay listed under Cavia porcellus [2]. Besides, the ED50 in the assay on Cavia porcellus [3] amounted to 0.26 mg/kg.

Take `CCCc1c(OCC(O)CSc2ccc(C(=O)CCC(=O)O)cc2F)ccc(C(C)=O)c1O` (centres undefined): the ED in the assay with Cavia porcellus [1] was above 10 mg/kg. For the same molecule, in the assay listed under Cavia porcellus [2], the inhibition at 0.1 µg/mL was determined as 32%. Further, the ED50 in the assay with Cavia porcellus [3] is 0.9 mg/kg.

`CCCc1c(OCCCSc2ccc(C(=O)CCC(=O)O)cc2)ccc(C(C)=O)c1O`: the ED with Cavia porcellus [1] turned out to be 10 mg/kg. Also, in the assay listed under Cavia porcellus [2], the inhibition at 0.1 µg/mL was found to be 63%. The molecule further came in with an ED50 in the assay on Cavia porcellus [3] of 1.1 mg/kg.

In the assay on Cavia porcellus [1], `CCCc1c(OCC(O)COc2ccc3c(=O)cc(C(=O)O)oc3c2CCC)ccc(C(C)=O)c1O` (centres undefined) [FPL-55712] registered an ED above 10 mg/kg. Moreover, at 0.1 µg/mL the inhibition in the assay listed under Cavia porcellus [2] was 83%. The 50% effective dose (ED50) in the assay with Cavia porcellus [3] was found to be 0.1 mg/kg.
